# Measured values reported in publication PMC6217956 (The FEBS journal, 2016).
# pKd: −log10 of the molar value.
# What was measured:
# Format in all cases: binding
# PTN = target: T1, PTN (Homo sapiens, UniProt P21246); assay: PRE control experiment with 4-hydroxy-TEMPO; conditions: under the condition of the PRE experiments
# T1 sequence (P21246 33-168): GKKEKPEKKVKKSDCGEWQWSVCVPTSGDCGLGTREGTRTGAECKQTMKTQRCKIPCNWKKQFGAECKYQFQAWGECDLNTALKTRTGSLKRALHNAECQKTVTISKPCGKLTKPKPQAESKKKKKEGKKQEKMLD
# [1] = target: T2, C-terminal truncated PTN (residues 1 to 114) (Homo sapiens, UniProt P21246); assay: Immobilized CSA and CSE ELISA of C-terminal truncated PTN; conditions: immobilized native CS, biotinylated truncated PTN (residues 1 to 114)
# T2 sequence (P21246 33-146): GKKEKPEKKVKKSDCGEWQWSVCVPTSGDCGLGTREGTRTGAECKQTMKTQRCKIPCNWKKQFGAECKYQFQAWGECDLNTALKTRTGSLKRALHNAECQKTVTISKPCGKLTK
# Outline: (§1)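 Human PTN (wild type or residues 1–114) was expressed in E. coli Origami B (DE3), purified on a heparin column, and biotinylated by EDC coupling to amine-PEG-biotin (MES pH 5.5). CSA or CSE was EDC/NHS-crosslinked overnight to poly-L-lysine-coated amine plates, then blocked with 5% BSA for 1.5 h. PTN at 2.5–0.015 μg/ml, 1 h; streptavidin-HRP 1 h; TMB; HCl stop; A450. Kd by 1:1 Langmuir fit; ≥3 runs, triplicate points.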
# wild type PTN = target: T3, wild type PTN (Homo sapiens, UniProt P21246); assay: Immobilized CSA and CSE ELISA of wild type PTN; conditions: immobilized native CS, biotinylated wild type PTN, Langmuir isotherm 1:1
# T3 sequence (P21246 33-168): T1 sequence (P21246 33-168)
# Outline: as §1
Molecule,non-specific interactions between the TEMPO moiety and PTN (PTN),Kd [1],pKd (wild type PTN),Kd (wild type PTN)
CC1(C)CC(O)CC(C)(C)N1[O] [4-hydroxy-TEMPO],no non-specific interactions,,,
Chondroitin Sulfate A [CSA],,failed to bind,~7.77,
Chondroitin Sulfate E [CSE],,four to five,,four to five
